Experimental data: ChEMBL document CHEMBL5370653, “Stereoselective Synthesis, Pro-resolution, and Anti-inflammatory Actions of RvD5n-3 DPA” (J Nat Prod, 2023)
Activity calls are given as the source filed them. The rule behind the calls is not given here.

What was measured:
Neutrophil [1] = assay: Induction of phagocytosis in human neutrophils assessed as clearance of pHrodo green conjugated Staphylococcus aureus at 0.001 to 10 nM measured after 2 hrs by hoechst 33342 staining based high content imaging analysis; format: functional, cell-based; settings: dose 0.001-10 nM
Method in brief: (§1)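 Blood neutrophils from healthy donors, Hoechst 33342-stained, in X-VIVO15 with 2 mM L-glutamine and 1% pen/strep, 250,000 cells/well, adhered 30 min at 37 °C. Pretreated 15 min at 37 °C with 0.001–10 nM or 0.05% ethanol vehicle. Then given IgG-opsonized pHrodo particles (S. aureus 5 μg/well, E. coli 5 μg/well, zymosan 2.5 μg/well). Signal rise imaged over 2 h. Mean ± SEM, N = 6 donors.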

Neutrophil [2] = assay: Induction of phagocytosis in human neutrophils assessed as clearance of pHrodo red-conjugated zymosan A particles at 0.001 to 10 nM measured after 2 hrs by hoechst 33342 staining based high content imaging analysis; format: functional, cell-based; settings: dose 0.001-10 nM; method in brief: as §1
[3] = Retention time of the compound in human serum by RP-LC-MS/MS; format: ADME, cell-free
Method in brief: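 Pooled human serum (0.5 mL) mixed with 2 volumes cold MeOH containing d5-Maresin 1, held at −20 °C ≥45 min, then centrifuged. Automated C18 SPE at pH 3.5. Analyzed on a C18 Poroshell column at 0.5 mL/min with a MeOH/H2O/acetic acid gradient. MRM transition 361 > 199.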

Macrophage [4] = assay: Induction of phagocytosis in human macrophages assessed as clearance of pHrodo green conjugated Staphylococcus aureus at 0.001 to 10 nM measured after 2 hrs by hoechst 33342 staining based high content imaging analysis; format: functional, cell-based; settings: dose 0.001-10 nM
Method in brief: (§2)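 Macrophages from donor PBMCs (7 days, RPMI-1640, 10% human serum, 20 ng/mL GM-CSF), 50,000 cells/well, adhered overnight, Hoechst-stained. Pretreated 15 min at 37 °C in RPMI-1640 with 0.001–10 nM or 0.05% ethanol vehicle. Opsonized pHrodo particles added (S. aureus or E. coli 5 μg/well, zymosan 2.5 μg/well). Phagocytosis imaged over 2 h. Mean ± SEM, N = 6 donors.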

Macrophage [5] = assay: Antiinflammatory activity in human macrophages assessed as increase in MerTK level at 10 nM incubated for 7 days by flow cytometry analysis; format: functional, cell-based; settings: time 7.0 day
Method in brief: (§3)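 PBMCs from healthy donors (dextran RBC sedimentation, Histopaque-1077) seeded in low-adhesion plates, 800,000 cells/well. Differentiated to macrophages over 7 days in RPMI-1640 with 10% human serum and 20 ng/mL GM-CSF, with 10 nM test agent or 0.05% ethanol vehicle. Lifted with 5 mM EDTA, Fc-blocked with gamma globulins, surface-stained, then fixed/permeabilized for Arg1. Median fluorescence intensities analyzed by PLS-DA and VIP scores.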

Neutrophil [6] = assay: Induction of phagocytosis in human Neutrophil assessed as clearance of pHrodo red-conjugated Escherichia coli at 0.001 to 10 nM measured after 2 hrs by hoechst 33342 high content imaging analysis; format: functional, cell-based; settings: dose 0.001-10 nM; method in brief: as §1
Macrophage [7] = assay: Induction of phagocytosis in human macrophages assessed as clearance of pHrodo red-conjugated zymosan A particles at 0.001 to 10 nM measured after 2 hrs by hoechst 33342 staining based high content imaging analysis; format: functional, cell-based; settings: dose 0.001-10 nM; method in brief: as §2
Macrophage [8] = assay: Antiinflammatory activity in human macrophages assessed as increase in arginase-1 level at 10 nM incubated for 7 days by flow cytometry analysis; format: functional, cell-based; settings: time 7.0 day; method in brief: as §3
Macrophage [9] = assay: Antiinflammatory activity in human macrophages assessed as increase in CD163 at 10 nM incubated for 7 days by flow cytometry analysis; format: functional, cell-based; settings: time 7.0 day; method in brief: as §3
Macrophage [10] = assay: Induction of phagocytosis in human macrophages assessed as clearance of pHrodo red-conjugated Escherichia coli at 0.001 to 10 nM measured after 2 hrs by hoechst 33342 staining based high content imaging analysis; format: functional, cell-based; settings: dose 0.001-10 nM; method in brief: as §2
Macrophage [11] = assay: Antiinflammatory activity in human macrophages assessed as decrease in CD80 level at 10 nM incubated for 7 days by flow cytometry analysis; format: functional, cell-based; settings: time 7.0 day; method in brief: as §3
Macrophage [12] = assay: Antiinflammatory activity in human macrophages assessed as decrease in CD142 level at 10 nM incubated for 7 days by flow cytometry analysis; format: functional, cell-based; settings: time 7.0 day; method in brief: as §3

CC/C=C\C[C@H](O)/C=C/C=C\C/C=C\C=C\[C@@H](O)CCCCCC(=O)O
Activity (Neutrophil [1]): Active
Activity (Neutrophil [2]): Active
Retention_time [3]: 13.5 min
Activity (Macrophage [4]): Active
Activity (Macrophage [5]): Active
Activity (Neutrophil [6]): Active
Activity (Macrophage [7]): Active
Activity (Macrophage [8]): Active
Activity (Macrophage [9]): Active
Activity (Macrophage [10]): Active
Activity (Macrophage [11]): Active
Activity (Macrophage [12]): Active
